The structures appear in SMILES notation. Entries after “also recorded” stand apart in the source; their conditions may differ. Like-named read-outs stand apart in the source and are kept apart here.

For data set [1], the system named is GLUT1. The settings on record: cited from earlier work.
The test system of data set [2] is GLUT1. The settings on record: cited from earlier work. The source holds these as a separate data set.
The test system of data set [3] is TE‐11 cells. Put plainly: WST‐8 cell proliferation assay. The following applies: for reduced the proliferation of TE‐11 cells by (average ± SD): compared with vehicle‐treated control cells. The class given is cell-based, human. The essentials:
(§1)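 Human ESCC cells, obtained from the Tohoku University or Riken cell banks and authenticated, were seeded at 1‐5 × 10³ cells per well and cultured overnight. They were then exposed for 48 h to the GLUT1-inhibitor test compound (prepared in DMSO), cisplatin, or both, with DMSO-only wells as control. Surviving cells were read by WST‐8 absorbance at 450 nm. Results are mean ± SD of n = 3 replicates, compared by Student's t‐test.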

In data set [4] the test system is TE‐8 cells. Put plainly: WST‐8 cell proliferation assay. The class given is cell-based, human. The settings on record: for reduced the proliferation of TE‐8 cells by (average ± SD): compared with vehicle‐treated control cells. The essentials: as §1
Data set [5] concerns TE‐11 cells. The following applies: read-out: cisplatin IC50 value, high GLUT1 expression, ref GSE36133 and the Genomics of Drug Sensitivity in Cancer; cited from earlier work.
Data set [6] has as its system TE‐8 cells. The following applies: read-out: cisplatin IC50 value, low GLUT1 expression, ref GSE36133 and the Genomics of Drug Sensitivity in Cancer; cited from earlier work.
In data set [7] the test system is human lung cancer xenografts. The settings on record: nude mouse, daily intraperitoneal injection of 10 mg/kg for 10 weeks; cited from earlier work.

As for `Oc1ccc(/C=C/c2cc(O)cc(O)c2)cc1` [resveratrol], in the data set on GLUT1 [1] (50 μmol/L), the efficacy in vitro result is “shown efficacy in vitro”.
For the compound `Cc1c(NC(=O)c2cc(C(N)=O)nc3cc(F)ccc23)c(C(F)(F)F)nn1Cc1ccc(C#N)cc1` [BAY‐876], in the data set on GLUT1 [2], the “selectivity and affinity for GLUT1” value was “high selectivity and affinity”. Moreover, the “reduced the proliferation of TE‐11 cells by (average ± SD)” value with TE‐11 cells [3] (0.025 nmol/L BAY‐876, 48 h) is 51.0% ± 8.2%. The “inhibition of proliferation of TE‐11 cells” value with TE‐11 cells [3] (0.1 nmol/L BAY‐876, 48 h) is “almost complete inhibition; also recorded: strong anti–proliferative effect”. For the same compound, the “reduced the proliferation of TE‐8 cells by (average ± SD)” value in the data set with TE‐8 cells [4] (0.025 nmol/L BAY‐876, 48 h) was 59.9% ± 4.9%. Moreover, the “inhibition of proliferation of TE‐8 cells” value in the data set on TE‐8 cells [4] (0.1 nmol/L BAY‐876, 48 h) was “almost complete inhibition; also recorded: strong anti–proliferative effect”.
Consider `N.N.[Cl][Pt][Cl]` [cisplatin], for which, in the data set with TE‐11 cells [3] (0.5 μmol/L cisplatin, 48 h), the “reduced the proliferation of TE‐11 cells by (average ± SD)” value is listed as 46.0% ± 6.5%. Also, the “effect of very low doses of cisplatin on proliferation” value with TE‐11 cells [3] (0.2 and 0.4 μg/mL cisplatin, 48 h, TE11 cells transfected with GLUT1‐specific siRNA) is given as “strong inhibitory effect”. The IC50 is 20.4 µM in the data set on TE‐11 cells [5] and 10.1 µM in the data set with TE‐8 cells [6]. Moreover, in the data set with TE‐8 cells [4] (0.5 μmol/L cisplatin, 48 h), the “reduced the proliferation of TE‐8 cells by (average ± SD)” value is given as 79.9% ± 2.3%.
Regarding `O=C(O)C(=O)CBr` [3‐bromopyruvate], in the data set on TE‐11 cells [3] (50 μmol/L, data not shown), the “proliferation of TE‐11 cells” value is “inhibits the proliferation”. Besides, the “proliferation of TE‐8 cells” value in the data set on TE‐8 cells [4] (50 μmol/L, data not shown) is on record as “inhibits the proliferation”.
With `O=C(Oc1cccc(F)c1OC(=O)c1cccc(O)c1)c1cccc(O)c1` [WZB117], the efficacy in vitro entry in the data set on GLUT1 [1] (30 μmol/L) was “shown efficacy in vitro”. For the same compound, in data set [7], the blood glucose effect entry was “hyperglycemia”; the “lymphocyte and platelet counts” value was “aberrant lymphocyte and platelet counts”; the “reduction in the volume of human lung cancer xenografts” value is listed as > 70%.

Usually IC50 stands for the midpoint of a concentration-inhibition curve.
